Results taken from ChEMBL document CHEMBL1137687, “Anti-HIV evaluation of benzo[d]isothiazole hydrazones” (Eur J Med Chem, 2009).

What was measured:
[1] = test system: Human immunodeficiency virus 1; test: Antiviral activity against wild type HIV1 3B assessed as protection as protection against virus-induced cytopathogenicity after 4 days by MTT assay; type: functional; settings: Human immunodeficiency virus 1, 3B, 96 h
Procedure, shortened: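 HIV-1 IIIB from supernatants of persistently infected H9/IIIB cells. MT-4 cells, 1 × 10⁴ per well in RPMI 1640 with 10% FCS, exposed to serial compound dilutions (100 mM DMSO stock diluted in medium). Virus inoculum sized in CCID₅₀ to give complete cytopathogenicity by day 4. Incubated at 37 °C, then viability read by MTT. EC₅₀ taken as concentration giving 50% protection from virus-induced cytopathogenicity.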

[2] = test system: Human immunodeficiency virus 1; test: Antiviral activity against NNRTI-resistant HIV1 with reverse transcriptase Y181C mutation in human MT4 cells assessed as protection against virus-induced cytopathogenicity after 4 days by MTT assay; type: functional, organism-based; settings: Human immunodeficiency virus 1, MT4, 96 h
Procedure, shortened: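 Y181C virus (NIH N119) came from an AZT-sensitive clinical isolate passaged in CEM then MT-4 cells with nevirapine; stock 1.2×10⁸ CCID50/mL. It infected 1×10⁴ MT-4 cells/well (RPMI 1640, 10% FCS, 37 °C, 5% CO2) with compound dilutions from 100 mM DMSO stock, at a dose giving full cytopathogenicity by day 4. Readout MTT; EC50 = 50% protection.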

[3] = test system: Human immunodeficiency virus 1; test: Antiviral activity against NNRTI-resistant HIV1 3B with reverse transcriptase K103R+V179D+P225H mutation in human MT4 cells assessed as protection against virus-induced cytopathogenicity after 4 days by MTT assay; type: functional, organism-based; settings: Human immunodeficiency virus 1, 3B, MT4, 96 h
Procedure, shortened: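 K103R+V179D+P225H (EFV^R) virus, from IIIB passaged in MT-4 cells under efavirenz; stock 4.0×10⁷ CCID50/mL. Added to 1×10⁴ MT-4 cells/well (RPMI 1640, 10% FCS, 37 °C, 5% CO2) with compound dilutions from 100 mM DMSO stock, amount causing complete cytopathogenicity at day 4. Viability by MTT; EC50 = concentration giving 50% protection.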

[4] = test system: Human immunodeficiency virus 1; test: Antiviral activity against NNRTI-resistant HIV1 3B with reverse transcriptase K103N+Y181C mutation in human MT4 cells assessed as protection against virus-induced cytopathogenicity after 4 days by MTT assay; type: functional, organism-based; settings: Human immunodeficiency virus 1, 3B, MT4, 96 h
Procedure, shortened: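 MT-4 cells (RPMI 1640, 10% FCS, 37 °C, 5% CO2), 1×10⁴/well, with compound serial dilutions from 100 mM DMSO stock, infected with K103N+Y181C virus (NIH A17, from IIIB passaged in H9 cells with BI-RG 587; stock 2.1×10⁷ CCID50/mL) at dose giving full cytopathogenicity by day 4. MTT viability; EC50 = 50% protection.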

[5] = Cytotoxicity against mock-infected human MT4 cells after 4 days by MTT assay; type: cell-based
Procedure, shortened: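 Mock-infected MT-4 cells, 1 × 10⁴ per well in RPMI 1640 with 10% FCS, 37 °C, 5% CO₂. Exposed to serial compound dilutions from a 100 mM DMSO stock diluted in medium, in parallel with the antiviral assay. Viability read by MTT. CC₅₀ taken as concentration reducing viability of mock-infected cells by 50%.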

Structure (SMILES)	EC50 [1]	EC50 [2]	EC50 [3]	EC50 [4]	CC50 at 96 h [5]
O=c1c2ccccc2sn1/N=C/c1ccc(O)cc1O	> 21 µM	> 21 µM	> 21 µM	> 21 µM	21 µM
Cc1ccc2sn(/N=C/c3ccc(O)cc3)c(=O)c2c1	> 23 µM	> 23 µM	≥ 23 µM	> 23 µM	23 µM
Cc1ccc2sn(/N=C/c3ccc4c(c3)OCO4)c(=O)c2c1	33 µM	33 µM	20 µM	47 µM	> 100 µM
O=c1c2ccccc2sn1/N=C/c1ccccc1	11 µM	> 17 µM	8.6 µM	> 17 µM	17 µM
O=c1c2ccccc2sn1/N=C/c1ccccc1[N+](=O)[O-]	19 µM	20 µM	20 µM	33 µM	68 µM
Cc1ccc2sn(/N=C/c3ccc(Cl)cc3)c(=O)c2c1	24 µM	22 µM	11 µM	33 µM	57 µM
O=c1c2ccccc2sn1/N=C/C=C/c1ccccc1	> 18 µM	> 18 µM	> 18 µM	> 18 µM	18 µM
Cc1ccc2sn(/N=C/c3ccccc3F)c(=O)c2c1	> 18 µM	> 18 µM	> 18 µM	> 18 µM	18 µM
Cc1ccc2sn(/N=C/c3ccccc3O)c(=O)c2c1	> 30 µM	> 30 µM	> 30 µM	> 30 µM	30 µM
Cc1ccc2sn(/N=C/c3cccc(Cl)c3)c(=O)c2c1	> 59 µM	> 59 µM	25 µM	> 59 µM	59 µM
Cc1ccc2sn(/N=C/c3cccc([N+](=O)[O-])c3)c(=O)c2c1	48 µM	32 µM	18 µM	83 µM	> 100 µM
O=c1c2ccccc2sn1/N=C/c1ccc([N+](=O)[O-])cc1	45 µM	29 µM	33 µM	36 µM	> 100 µM
COc1cc(/C=N/n2sc3ccccc3c2=O)ccc1O	> 15 µM	> 15 µM	> 15 µM	> 15 µM	15 µM
Cc1ccc2sn(/N=C/c3ccccc3Cl)c(=O)c2c1	82 µM	100 µM	79 µM	> 100 µM	> 100 µM
Cc1ccc2sn(/N=C/c3cccc(O)c3)c(=O)c2c1	> 16 µM	> 16 µM	8.4 µM	> 16 µM	16 µM
Cc1ccc2sn(/N=C/c3ccccc3)c(=O)c2c1	≥ 33 µM	≥ 33 µM	≥ 33 µM	> 44 µM	44 µM
O=c1c2ccccc2sn1/N=C/c1cccc(F)c1	> 15 µM	> 15 µM	9 µM	> 15 µM	15 µM
O=c1c2ccccc2sn1/N=C/c1cccc(Cl)c1	100 µM	≥ 100 µM	68 µM	≥ 100 µM	> 100 µM
O=c1c2ccccc2sn1/N=C/c1ccccc1O	> 18 µM	> 18 µM	> 18 µM	> 18 µM	18 µM
Cc1ccc2sn(/N=C/C=C/c3ccccc3)c(=O)c2c1	> 19 µM	> 19 µM	> 19 µM	> 19 µM	19 µM
Cc1ccc2sn(/N=C/c3ccccc3[N+](=O)[O-])c(=O)c2c1	> 100 µM	> 100 µM	100 µM	> 100 µM	> 100 µM
Cc1ccc2sn(/N=C/c3ccc(O)c(O)c3)c(=O)c2c1	> 49 µM	> 49 µM	> 49 µM	> 49 µM	49 µM

Structure (SMILES)	EC50 [1]	EC50 [2]	EC50 [3]	EC50 [4]	CC50 at 96 h [5]
O=c1c2ccccc2sn1/N=C/c1ccc(Cl)cc1	> 26 µM	≥ 11 µM	2.9 µM	> 26 µM	26 µM
O=c1c2ccccc2sn1/N=C/c1ccccc1F	≥ 11 µM	> 20 µM	> 20 µM	> 20 µM	20 µM
CCCCCCCCCCC/C=N/n1sc2ccccc2c1=O	> 17 µM	> 17 µM	> 17 µM	> 17 µM	17 µM
O=c1c2ccccc2sn1/N=C/c1ccc([N+](=O)[O-])cc1[N+](=O)[O-]	> 100 µM		> 100 µM	> 100 µM	> 100 µM
Cc1ccc2sn(/N=C/c3ccc([N+](=O)[O-])cc3)c(=O)c2c1	> 100 µM	≥ 100 µM	72 µM	> 100 µM	> 100 µM
Cc1ccc2sn(/N=C/c3ccc(F)cc3)c(=O)c2c1	> 15 µM	> 15 µM	7.3 µM	> 15 µM	15 µM
O=c1c2ccccc2sn1/N=C/c1ccc(F)cc1	4.4 µM	> 17 µM	≥ 17 µM	> 17 µM	17 µM
O=c1c2ccccc2sn1/N=C/c1ccc(O)c(O)c1	> 44 µM	> 44 µM	> 44 µM	> 44 µM	44 µM
COc1ccc(/C=N/n2sc3ccccc3c2=O)cc1	> 19 µM	> 19 µM	> 19 µM	> 19 µM	19 µM
Cc1ccc2sn(/N=C/c3ccc([N+](=O)[O-])cc3[N+](=O)[O-])c(=O)c2c1	> 100 µM	> 100 µM	> 100 µM	> 100 µM	> 100 µM
Cc1ccc2sn(/N=C/c3ccco3)c(=O)c2c1	> 18 µM	> 18 µM	> 18 µM	> 18 µM	18 µM
COc1ccc(/C=N/n2sc3ccc(C)cc3c2=O)cc1	> 55 µM	> 55 µM	> 55 µM	> 55 µM	55 µM
O=c1c2ccccc2sn1/N=C/c1ccco1	> 18 µM	> 18 µM	> 18 µM	> 18 µM	18 µM
O=c1c2ccccc2sn1/N=C/c1ccc(O)cc1	> 18 µM	> 18 µM	8.4 µM	> 18 µM	18 µM
O=c1c2ccccc2sn1/N=C/c1cccc([N+](=O)[O-])c1	36 µM	13 µM	11 µM	57 µM	> 100 µM
O=c1c2ccccc2sn1/N=C/c1cccc(O)c1	> 15 µM	> 15 µM	> 15 µM	> 15 µM	15 µM
CCCCCCCCCCC/C=N/n1sc2ccc(C)cc2c1=O	> 19 µM	> 19 µM	> 19 µM	> 19 µM	19 µM
Cc1ccc2sn(/N=C/c3cccc(F)c3)c(=O)c2c1	> 30 µM	> 30 µM	> 30 µM	> 30 µM	30 µM
O=c1c2ccccc2sn1/N=C/c1ccc2c(c1)OCO2	> 17 µM	> 17 µM	> 17 µM	> 17 µM	17 µM
O=c1c2ccccc2sn1/N=C/c1ccccc1Cl	20 µM	26 µM	24 µM	> 47 µM	47 µM
COc1cc(/C=N/n2sc3ccc(C)cc3c2=O)ccc1O	> 16 µM	> 16 µM	> 16 µM	> 16 µM	16 µM
